Measurements reported in BindingDB's records for doi:10.1021/jm1008924 (Genentech, 2011).

Legend:
Sonic hedgehog protein [1] = molecular target: T1, Sonic hedgehog protein (Homo sapiens, UniProt Q15465); assay: Inhibition of human SHH pathway in mouse S12 cells assessed as GLI-mediated transcriptional activity after 48 hrs by luciferase reporter gene assay
Sonic hedgehog protein [2] = molecular target: T1, Sonic hedgehog protein; assay: Inhibition of human SHH pathway in mouse S12 cells assessed as GLI-mediated transcriptional activity after 48 hrs by luciferase reporter gene assay in presence of 0.5 mg/mL human alpha-1-acid glycoprotein
In short: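 Mouse C3H10T1/2-derived S12 cells carrying a stably integrated GLI-luciferase reporter. Grown in high-glucose DMEM with 10% FBS, replated, then switched to 0.5% FBS to induce cilia. Shh, human AAG (0, 0.5, 1 or 5 mg/mL) and compound added. Luciferase (Dual-Glo) read after 48 h. Mean of four experiments ±SD.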

T1 sequence (Q15465 24-197 limits assumed): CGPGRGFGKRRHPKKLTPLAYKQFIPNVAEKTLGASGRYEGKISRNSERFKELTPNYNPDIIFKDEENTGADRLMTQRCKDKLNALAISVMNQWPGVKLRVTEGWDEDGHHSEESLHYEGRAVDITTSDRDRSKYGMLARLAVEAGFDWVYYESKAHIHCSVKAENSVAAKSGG

IC50 (Sonic hedgehog protein [1]): 15 nM
IC50 (Sonic hedgehog protein [2]): 1750 nM
SMILES: CS(=O)(=O)c1ccc(C(=O)Nc2ccc(Cl)c(-c3ccccn3)c2)c(Cl)c1 [2-chloro-N-(4-chloro-3-(pyridin-2-yl)phenyl)-4-(methylsulfonyl)benzamide]
